From article PMC9394215 (Journal for Immunotherapy of Cancer, 2022)

Legend:
[1] = molecular target: T1, human CD39 (Homo sapiens, UniProt P49961); assay type: biochemical
T1 sequence (P49961 1-510): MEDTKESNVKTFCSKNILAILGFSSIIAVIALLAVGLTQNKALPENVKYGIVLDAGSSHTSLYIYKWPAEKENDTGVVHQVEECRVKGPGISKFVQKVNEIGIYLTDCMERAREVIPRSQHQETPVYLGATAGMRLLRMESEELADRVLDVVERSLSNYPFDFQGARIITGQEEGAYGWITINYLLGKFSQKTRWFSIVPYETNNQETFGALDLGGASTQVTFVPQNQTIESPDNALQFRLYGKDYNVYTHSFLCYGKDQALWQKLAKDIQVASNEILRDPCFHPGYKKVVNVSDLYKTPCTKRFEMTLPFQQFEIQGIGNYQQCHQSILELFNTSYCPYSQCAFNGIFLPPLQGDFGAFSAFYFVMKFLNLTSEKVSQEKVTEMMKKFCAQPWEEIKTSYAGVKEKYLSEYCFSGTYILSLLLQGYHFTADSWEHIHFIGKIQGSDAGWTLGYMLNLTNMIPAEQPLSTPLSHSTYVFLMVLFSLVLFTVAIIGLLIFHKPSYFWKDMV
Outline: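 CD39 came from human umbilical cord membranes (50.0 ng protein per well). Substrate was 50 µM ATP in 10 mM HEPES, 2 mM CaCl2, 1 mM MgCl2, pH 7.4, with ≤2% DMSO. Enzyme and test compound were preincubated 5 min at 37°C; reaction ran 15 min at 37°C. Malachite green/molybdate was added and A600 read after 20 min at 25°C, minus a heat-denatured enzyme blank. Screening was at 10 µM; curves spanned 0.1–300 µM; n=3.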

[2] = molecular target: T2, NPP1 (Homo sapiens, UniProt P22413); test: NPP1 assay; assay type: biochemical
T2 sequence (P22413 98-925 limits assumed): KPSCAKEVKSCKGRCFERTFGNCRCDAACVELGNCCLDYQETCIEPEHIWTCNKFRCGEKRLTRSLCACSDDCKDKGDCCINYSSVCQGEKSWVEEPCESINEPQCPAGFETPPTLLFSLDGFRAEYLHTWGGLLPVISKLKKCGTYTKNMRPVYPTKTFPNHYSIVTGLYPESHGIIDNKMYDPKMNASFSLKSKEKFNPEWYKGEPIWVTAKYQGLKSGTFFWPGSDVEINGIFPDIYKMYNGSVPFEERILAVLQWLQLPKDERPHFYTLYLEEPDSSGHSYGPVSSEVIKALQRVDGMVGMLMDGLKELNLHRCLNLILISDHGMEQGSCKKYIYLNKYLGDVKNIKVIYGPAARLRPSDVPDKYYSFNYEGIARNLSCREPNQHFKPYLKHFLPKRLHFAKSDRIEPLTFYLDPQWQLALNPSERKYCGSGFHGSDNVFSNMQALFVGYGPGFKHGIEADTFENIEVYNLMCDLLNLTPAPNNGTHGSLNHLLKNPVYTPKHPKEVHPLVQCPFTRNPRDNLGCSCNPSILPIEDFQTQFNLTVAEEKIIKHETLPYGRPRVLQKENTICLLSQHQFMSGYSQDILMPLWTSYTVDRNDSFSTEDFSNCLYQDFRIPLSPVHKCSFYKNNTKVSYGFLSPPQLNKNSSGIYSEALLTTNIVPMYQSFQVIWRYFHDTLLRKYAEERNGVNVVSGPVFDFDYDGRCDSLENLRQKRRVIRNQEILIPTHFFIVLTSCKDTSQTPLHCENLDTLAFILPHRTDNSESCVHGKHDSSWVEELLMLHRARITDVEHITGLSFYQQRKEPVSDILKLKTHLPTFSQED
Outline: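 Crude soluble NPP1 (800 ng, Sf9-expressed) was incubated with 50 µM test compound, 2% DMSO and 300 µM ATP. Buffer: 10 mM CHES, pH 9.0, 2 mM CaCl2, 1 mM MgCl2; 30 min at 37°C with shaking. The reaction was stopped by 5 min at 90°C, then cooled on ice. Product AMP was quantified by capillary electrophoresis.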

[3] = molecular target: T3, CD38 (Homo sapiens, UniProt P28907); test: CD38 assay; assay type: biochemical
T3 sequence (P28907 43-300 limits assumed): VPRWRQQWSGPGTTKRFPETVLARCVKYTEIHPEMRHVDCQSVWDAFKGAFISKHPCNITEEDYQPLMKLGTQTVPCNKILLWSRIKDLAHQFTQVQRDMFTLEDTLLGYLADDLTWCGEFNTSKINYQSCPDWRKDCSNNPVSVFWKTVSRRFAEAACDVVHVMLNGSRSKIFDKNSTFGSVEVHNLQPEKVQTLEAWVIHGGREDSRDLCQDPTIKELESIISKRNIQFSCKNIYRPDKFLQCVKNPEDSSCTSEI
Outline: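 Either CD38 (5 ng) or NPP5 (250 ng) was mixed with 50 µM test compound and 100 µM NAD+ as substrate. For CD38 the reaction buffer was 10 mM HEPES, pH 7.4.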

[4] = tested on: melanoma (MaMel65) cells; test: Extracellular eATP hydrolysis on live melanoma cells; assay type: cell-based, human; details: 1, 10, 100 µM, significant at 10 µM, 20 µM eATP
[5] = patients, peroral; cited from earlier work
[6] = read-out: % inhibition at 50 µM

IC50 [1]: 11.3 ± 0.8 µM
inhibition at 10 µM ([1]; read-out: inhibition of human CD39): > 50%
IC50 [2]: > 50 µM
inhibition at 50 µM [2, 6]: 8%
IC50 [3]: > 50 µM
inhibition at 50 µM [3, 6]: 19%
Structure (SMILES): Cc1cc(Nc2ncc(Cl)c(Nc3ccccc3S(=O)(=O)C(C)C)n2)c(OC(C)C)cc1C1CCNCC1 [ceritinib, Ceritinib]
inhibition of hydrolysis of eATP added to live cells [4]: concentration-dependent inhibition
maximum plasma levels [5]: up to 1.4 µM
